Legend:
[1] = Prodrug conversion in PBS buffer at pH 7.3 assessed as pig liver esterase-mediated cleavage of ketobenzyl-residue measured over 800 hrs by HPLC analysis; assay type: ADME, Sus scrofa; settings: pH 7.3, 800 h
[2] = Cytotoxicity against human CEM/0 CD4+ T cells assessed as reduction in cell viability; assay type: cell-based, CCRF-CEM
How it was run: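 Cytostatic readout: CC₅₀ is the compound concentration inhibiting CEM CD4⁺ T-cell proliferation by 50%. Values are the mean ± SD of n = 2−3 independent experiments.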

[3] = Prodrug conversion in human CEM/0 cell extract assessed as NTP formation by RP18-HPLC analysis; assay type: ADME, tissue-based; settings: ccrf-cem
How it was run: (§1)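 Extract preparation: CEM CD4⁺ T-cells grown in RPMI-1640 to ~3 × 10⁶ cells/mL, washed in cold PB, resuspended at 10⁸ cells/mL, sonicated, clarified at 10,000 rpm and stored at −80 °C. Compounds from 50 mM DMSO stock (diluted to 6.0 mM in DMSO) incubated in the extract. Reactions stopped with THF, put on ice, centrifuged and filtered.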

[4] = tested on: Human immunodeficiency virus 2; experiment: Antiviral activity against HIV2 ROD infected in human TK-deficient […] cells assessed as inhibition of viral-induced giant cell formation incubated for 4 to 5 days by microscopy; settings: Human immunodeficiency virus 2, ISOLATE ROD
[5] = tested on: Human immunodeficiency virus 2; experiment: Antiviral activity against HIV2 ROD infected in human CEM/0 cells assessed as inhibition of virus-induced syncytia cell formation measured after 4 to 5 days by microscopic analysis; settings: Human immunodeficiency virus 2, ISOLATE ROD, CCRF-CEM
[6] = Chemical stability of compound assessed as half life in PBS at pH 7.3 by RP18-HPLC analysis; assay type: physicochemical
How it was run: (§2)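 From 50 mM DMSO stocks, diluted to 1.9 mM hydrolysis solutions in water/DMSO. Reaction started by adding phosphate buffer (50 mM, pH 7.3; 25 mM also stated). Incubated at 37 °C with time-course sampling. Starting material and products (γ-kb-NTP, d4TDP, thymine) followed by analytical rp18 HPLC, from which t½ was calculated.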

[7] = Stability of compound in human CEM/0 cell extract assessed as half life by RP18-HPLC analysis; assay type: ADME, tissue-based, CCRF-CEM; how it was run: as §1
[8] = tested on: Human immunodeficiency virus 1; experiment: Antiviral activity against HIV1 3B infected in human CEM/0 cells assessed as inhibition of virus-induced syncytia cell formation measured after 4 to 5 days by microscopic analysis; assay type: functional, organism-based; settings: Human immunodeficiency virus 1, 3B, CCRF-CEM
How it was run: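 Syncytium-inhibition assay in wild-type CEM/0 or TK-deficient CEM/TK⁻ cells, ~3 × 10⁵ cells/mL, infected with 100 CCID₅₀/mL HIV-1(III_B) or HIV-2(ROD), with serial compound dilutions. Incubated 4−5 days at 37 °C in humidified CO₂ atmosphere. Giant cells scored microscopically; EC₅₀ is the concentration halving HIV-induced giant cell formation. Values are the mean ± SD of n = 2−3 independent experiments.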

[9] = Prodrug conversion in human CEM/0 cell extract assessed as d4TDP formation by RP18-HPLC analysis; assay type: ADME, tissue-based; settings: ccrf-cem; how it was run: as §1
[10] = Stability in pH 7.3 PBS assessed as pig liver esterase mediated hydrolysis by measuring half life upto 2 hrs by HPLC analysis; assay type: ADME, Sus scrofa
How it was run: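 Porcine liver esterase (3 mg/mL in PB) added to compound diluted from a 6.0 mM DMSO/water solution into DMSO and 50 mM phosphate buffer, pH 7.3. Incubated at 37 °C. Timed aliquots snap-frozen in liquid nitrogen, then thawed, sonicated, centrifuged, filtered and analysed by HPLC. t½ calculated as for chemical hydrolysis.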

[11] = Prodrug conversion in human CEM/0 cell extract assessed as gamma-kb-d4TTP formation by RP18-HPLC analysis; assay type: ADME, tissue-based; settings: ccrf-cem; how it was run: as §1
[12] = Substrate activity at human DNA polymerase gamma assessed as increase in primer extension incubated at 37 degC for 60 mins and at 80 degC for 3 mins in presence of fluorescent-lebelled dATP, dCTP and dGTP by PAGE analysis; assay type: ADME; settings: 1.05 h, time 63 min
How it was run: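 Human DNA polymerase γ (4 U) with Cy3-primer/template duplex 0.20 μM in 60 mM Tris-HCl pH 8, 5 mM MgOAc, 1.0 mM DTT, 0.1 mM spermine, 0.01% BSA. Preincubated 5 min at 37 °C without nucleotides, then run 60 min at 37 °C with nucleotides 250 μM, then 80 °C for 3 min. Denaturing 15% PAGE with fluorescence imaging.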

[13] = Stability in human CEM/0 cell extract assessed as parent compound remaining after 98 hrs by HPLC analysis; assay type: ADME, tissue-based, CCRF-CEM; settings: read-out: Stabilty; how it was run: as §1
[14] = Chemical stability of compound in PBS at pH 7.3 by RP18-HPLC analysis; assay type: physicochemical; settings: buffer; how it was run: as §2
[15] = Prodrug conversion in human CEM/0 cell extract assessed as d4TDP formation after 96 hrs by HPLC analysis; assay type: ADME, tissue-based; settings: ccrf-cem; how it was run: as §1
[16] = Substrate activity at HIV reverse transcriptase assessed as increase in primer extension incubated at 37 degC for 60 mins and at 80 degC for 3 mins in presence of fluorescent-lebelled dATP, dCTP and dGTP by PAGE analysis; assay type: ADME; settings: human immunodeficiency virus, 1.05 h; time 63 min
[17] = Prodrug conversion in human CEM/0 cell extract assessed as d4TTP formation after 96 hrs by HPLC analysis; assay type: ADME, tissue-based; settings: ccrf-cem; how it was run: as §1
[18] = Selectivity index, ratio of CC50 for cytotoxicity against human CEM/0 CD4+ T cells to EC50 for antiviral activity against HIV1 3B infected in human CEM/0 cells; assay type: toxicity, cell-based; settings: read-out: Ratio CC50/EC50
How it was run: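 Selectivity index from CC₅₀ (50% inhibition of CEM cell proliferation) and EC₅₀ (50% inhibition of HIV-1(III_B)-induced giant cell formation in CEM/0 cells, 4−5 days, microscopy), both mean ± SD of n = 2−3 independent experiments.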

[19] = Stability in human CEM/0 cell extract assessed as parent compound remaining up to 98 hrs by HPLC analysis; assay type: ADME, tissue-based, CCRF-CEM; settings: read-out: Stabilty; how it was run: as §1
[20] = Substrate activity at HIV reverse transcriptase assessed as increase in primer extension incubated at 37 degC for 15 mins in presence of radiolabeled dATP, dCTP, and dGTP by PAGE analysis; assay type: ADME; settings: human immunodeficiency virus, 0.25 h
How it was run: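 Template 30-mer annealed to a ³²P-labelled 25-mer primer (95 °C, then cooled to −20 °C over 3 h; 20 mM Tris-HCl pH 7.6, 50 mM NaCl). Reaction: 50 mM Tris-HCl pH 8.6, 10 mM MgCl₂, 40 mM KCl, nucleotides 66 μM, HIV-RT 0.2 U, duplex 0.32 μM. Run 15 min at 37 °C, stopped at 80 °C for 3 min. Resolved on denaturing 15% PAGE and read by phosphorimaging.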

SMILES | Drug metabolism [1] | Drug metabolism [3] | EC50 [4] [nM] | EC50 [5] [nM] | half-life [6] [h] | half-life [7] [h] | EC50 [8] [nM] | Drug metabolism [9] | half-life [10] [h] | Drug metabolism [11] | Activity [12] | remaining at 98 h [13] [%] | Stabilty [14] | Drug metabolism [15] | Activity [16] | Drug metabolism [17] | remaining at 98 h [19] [%] | Activity [20] | CC50 [2] [nM] | selectivity ratio [18]
CCCCCCCCC(=O)Oc1ccc(COP(=O)(OCc2ccc(OC(=O)CCCCCCCC)cc2)OP(=O)(O)OP(=O)(O)OC[C@@H]2C=C[C@H](n3cc(C)c(=O)[nH]c3=O)O2)cc1 |  |  | 2260 | 620 | 52 | 2.5 | 310 |  |  |  |  |  |  |  |  |  |  |  | 52000 | 
CCCCCCCCCC(=O)c1ccc(COP(=O)(O)OP(=O)(O)OP(=O)(O)OC[C@@H]2C=C[C@H](n3cc(C)c(=O)[nH]c3=O)O2)cc1 | Metabolite_Notdetected |  |  |  |  | > 30 |  |  |  |  | Not Active | 89 | Stable | Metabolite_Notdetected | Active | Metabolite_Notdetected |  |  |  | 
CCCCCCCCCC(=O)c1ccc(COP(=O)(O)OP(=O)(O)OP(=O)(O)OC[C@H]2O[C@@H](n3cnc4c(N)ncnc43)C[C@@H]2O)cc1 | Metabolite_Notdetected |  | > 10000 | > 10000 |  |  | 10000 |  |  |  |  |  | Stable |  |  |  |  |  | 74000 | 7
CCCCCCCCCC(=O)c1ccc(COP(=O)(OCc2ccc(OC(=O)CCCC)cc2)OP(=O)(O)OP(=O)(O)OC[C@@H]2C=C[C@H](n3cc(C)c(=O)[nH]c3=O)O2)cc1 (stereo not given in full) | Metabolite_Notdetected | Metabolite_Notdetected | 2500 | 1200 | 43 | 1.1 | 370 | Metabolite_Detected | 0.167 | Metabolite_Detected |  |  |  |  |  |  |  |  | 25000 | 
CCCCCCCCCC(=O)c1ccc(COP(=O)(O)OP(=O)(O)OP(=O)(O)OC[C@H]2O[C@@H](n3cc(C)c(=O)[nH]c3=O)C[C@@H]2O)cc1 | Metabolite_Notdetected |  | > 10000 | 8800 |  | > 30 | 6600 |  |  |  | Not Active |  | Stable |  |  |  | 98 | Active | 10000 | 
Cc1cn([C@H]2C=C[C@@H](COP(=O)(O)OP(=O)(O)OP(=O)(O)O)O2)c(=O)[nH]c1=O [STAVUDINE TRIPHOSPHATE] |  |  | > 100000 | 400 |  |  | 1050 |  |  |  |  |  |  |  | Active |  |  |  | > 100000 | 
Cc1cn([C@H]2C=C[C@@H](CO)O2)c(=O)[nH]c1=O [STAVUDINE] |  |  | 150000 | 220 |  |  | 430 |  |  |  |  |  |  |  |  |  |  |  |  | 

Continued by falling EC50 [4], values first:

Drug metabolism [1] | Drug metabolism [3] | EC50 [4] [nM] | EC50 [5] [nM] | half-life [6] [h] | half-life [7] [h] | EC50 [8] [nM] | Drug metabolism [9] | half-life [10] [h] | Drug metabolism [11] | Activity [12] | remaining at 98 h [13] [%] | Stabilty [14] | Drug metabolism [15] | Activity [16] | Drug metabolism [17] | remaining at 98 h [19] [%] | Activity [20] | SMILES | CC50 [2] [nM] | selectivity ratio [18]
Metabolite_Notdetected | Metabolite_Notdetected | 1100 | 780 | 94 | 7.8 | 580 | Metabolite_Detected | 0.167 | Metabolite_Detected |  |  |  |  |  |  |  |  | CCCCCCCCCCCCCCCCCC(=O)Oc1ccc(COP(=O)(OCc2ccc(C(=O)CCCCCCCCC)cc2)OP(=O)(O)OP(=O)(O)OC[C@@H]2C=C[C@H](n3cc(C)c(=O)[nH]c3=O)O2)cc1 (stereo not given in full) | 35000 | 
 |  | 540 | 100 | 50 |  | 120 |  |  |  |  |  |  |  |  |  |  |  | CCCCCCCCCCCCCCCCCC(=O)Oc1ccc(COP(=O)(OCc2ccc(OC(=O)CCCC)cc2)OP(=O)(O)OP(=O)(O)OC[C@@H]2C=C[C@H](n3cc(C)c(=O)[nH]c3=O)O2)cc1 (stereo not given in full) | 33000 | 
Metabolite_Notdetected | Metabolite_Notdetected | 400 | 1100 | 109 | 6.9 | 440 | Metabolite_Detected | 0.167 | Metabolite_Detected |  |  |  |  |  |  |  |  | CCCCCCCCCCCCCCCCCC(=O)c1ccc(COP(=O)(OCc2ccc(OC(=O)CCCCCC)cc2)OP(=O)(O)OP(=O)(O)OC[C@@H]2C=C[C@H](n3cc(C)c(=O)[nH]c3=O)O2)cc1 (stereo not given in full) | 34000 | 
Metabolite_Notdetected | Metabolite_Notdetected | 380 | 830 | 11 | 2.1 | 420 | Metabolite_Detected | 0.167 | Metabolite_Detected |  |  |  |  |  |  |  |  | CCCCCCCCCCCCCCCCCC(=O)Oc1ccc(COP(=O)(OCc2ccc(C(=O)CCCCCCCCCCCCCCCCC)cc2)OP(=O)(O)OP(=O)(O)OC[C@@H]2C=C[C@H](n3cc(C)c(=O)[nH]c3=O)O2)cc1 (stereo not given in full) | 28000 | 
Metabolite_Notdetected |  | 260 | 600 |  | > 30 | 330 |  |  |  | Not Active | 89 | Stable | Metabolite_Notdetected | Active | Metabolite_Notdetected |  |  | CCCCCCCCCCCCCCCCCC(=O)c1ccc(COP(=O)(O)OP(=O)(O)OP(=O)(O)OC[C@@H]2C=C[C@H](n3cc(C)c(=O)[nH]c3=O)O2)cc1 | 13000 | 

Source: ChEMBL document CHEMBL4699643, “γ-Ketobenzyl-Modified Nucleoside Triphosphate Prodrugs as Potential Antivirals” (J Med Chem, 2020)
